Experimental findings from ChEMBL document CHEMBL3421563, “Potent Irreversible Inhibitors of LasR Quorum Sensing in Pseudomonas aeruginosa” (ACS Med Chem Lett, 2015) are described below.

Data set [1] is described as follows: Antagonist activity at Pseudomonas aeruginosa LasR expressed in Escherichia coli BL21 DE3 after 4 to 6 hrs by GFP reporter gene assay. A digest of the protocol:
(§1)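 GFP-based LasR antagonist bioassay. IC50 is the mean of triplicate runs, range as 95% confidence interval. Percent inhibition of GFP is measured at 100 μM relative to Br-HSL positive control, which is set at 100% inhibition.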

Data set [2] concerns the target T1, Transcriptional activator protein LasR (Pseudomonas aeruginosa (strain ATCC 15692 / PAO1 / 1C / PRS 101 / LMG12228)) (UniProt P25084).
T1 sequence (whole entry): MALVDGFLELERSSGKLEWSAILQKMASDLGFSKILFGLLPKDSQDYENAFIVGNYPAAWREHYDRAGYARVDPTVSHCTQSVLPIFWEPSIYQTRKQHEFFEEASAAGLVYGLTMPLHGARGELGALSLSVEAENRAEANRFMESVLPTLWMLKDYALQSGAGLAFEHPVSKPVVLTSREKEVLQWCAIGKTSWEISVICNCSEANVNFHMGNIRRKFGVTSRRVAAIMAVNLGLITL
Kind of data set: Antagonist activity at Pseudomonas aeruginosa LasR expressed in Escherichia coli BL21 DE3 at 100 uM after 4 to 6 hrs by GFP reporter gene assay relative to Br-HSL. In a few lines:
as §1

Data set [3] has as its system Pseudomonas aeruginosa. Kind of data set: Effect on growth of Pseudomonas aeruginosa up to 200 uM. In kind it is organism-based. Particulars: in vivo. A digest of the protocol: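 Bacterial growth is monitored by OD600 at concentrations up to 200 μM.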
Data set [4] addresses T1, Transcriptional activator protein LasR (Pseudomonas aeruginosa (strain ATCC 15692 / PAO1 / 1C / PRS 101 / LMG12228)). The data set can be described thus: Non-competitive antagonist activity at Pseudomonas aeruginosa LasR expressed in Escherichia coli BL21 DE3 at 40 to 80 uM after 4 to 6 hrs by GFP reporter gene assay in presence of LasR agonist 3-oxo-C12HSL. In a few lines:
(§2)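 Competition format of the GFP LasR bioassay: antagonist held at a fixed concentration while a dose-response curve of native agonist 3-oxo-C12 HSL is run; the maximal activation and the curve are compared.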

The target is the same in data set [5]. Kind of data set: Irreversible antagonist activity at Pseudomonas aeruginosa LasR expressed in Escherichia coli BL21 DE3 at 10 to 50 uM after 4 to 6 hrs by GFP reporter gene assay in presence of LasR agonist 3-oxo-C12HSL. In a few lines: as §2
The target in data set [6] is T2, Transcriptional activator protein LasR (Pseudomonas aeruginosa (strain ATCC 15692 / PAO1 / 1C / PRS 101 / LMG12228), UniProt P25084).
T2 sequence (P25084 whole entry): T1 sequence (whole entry)
The data set can be described thus: Agonist activity at Pseudomonas aeruginosa LasR expressed in Escherichia coli BL21 DE3 after 4 to 6 hrs by GFP reporter gene assay.

Data set [7] has as its target T2, Transcriptional activator protein LasR. The data set can be described thus: Agonist activity at Pseudomonas aeruginosa LasR.
The target of data set [8] is T1, Transcriptional activator protein LasR (Pseudomonas aeruginosa (strain ATCC 15692 / PAO1 / 1C / PRS 101 / LMG12228)). Kind of data set: Antagonist activity at LasR in Pseudomonas aeruginosa PAO1 assessed as decrease in pyocyanin level in cell-free supernatants after 12 hrs. A digest of the protocol: (§3)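 Cell-free supernatants from PAO1 or PA14 cultures. Pyocyanin is read directly as absorbance at 695 nm, in triplicate. Cell density is read at A600 in parallel.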

Data set [9] shares this target. Kind of data set: Irreversible antagonist activity at Pseudomonas aeruginosa LasR expressed in Escherichia coli BL21 DE3 at 10 to 100 uM after 4 to 6 hrs by GFP reporter gene assay in presence of LasR agonist 3-oxo-C12HSL. A digest of the protocol: as §2
Data set [10] shares this target. The data set can be described thus: Antagonist activity at LasR in Pseudomonas aeruginosa PA14 assessed as decrease in pyocyanin level in cell-free supernatants after 12 hrs. In a few lines:
as §3

For data set [11] the target is unchanged. Kind of data set: Antagonist activity at LasR in Pseudomonas aeruginosa PAO1 assessed as decrease in pyocyanin level in extracted and acidified cell-free supernatants after 12 hrs. A digest of the protocol: (§4)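 Cell-free culture supernatants undergo a pyocyanin-selective extraction and acidification, then absorbance is read at 520 nm.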
For data set [12] the target is unchanged. The data set can be described thus: Antagonist activity at LasR in Pseudomonas aeruginosa PA14 assessed as decrease in pyocyanin level in extracted and acidified cell-free supernatants after 12 hrs. A digest of the protocol:
as §4

Data set [13] concerns Pseudomonas aeruginosa. Kind of data set: Effect on growth of Pseudomonas aeruginosa PAO1 at 12.5 to 25 uM. Particulars: in vivo. It counts as organism-based. In a few lines:
(§5)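 Growth of PAO1 and PA14 in the pyocyanin cultures is followed by cell density at A600.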

The subject of data set [14] is Pseudomonas aeruginosa. Kind of data set: Effect on growth of Pseudomonas aeruginosa PA14 at 12.5 to 25 uM. In a few lines:
as §5

For data set [15], the target named is T1, Transcriptional activator protein LasR (Pseudomonas aeruginosa (strain ATCC 15692 / PAO1 / 1C / PRS 101 / LMG12228)). The data set can be described thus: Antagonist activity at LasR in Pseudomonas aeruginosa PA14 assessed as inhibition of static biofilm formation after 48 hrs by crystal violet staining. A digest of the protocol: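 Static PA14 cultures; 48 h biofilms quantified by crystal violet staining, absorbance at 550 nm.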

For data set [16] the target is unchanged. The data set can be described thus: Antagonist activity at LasR in Pseudomonas aeruginosa PA14 assessed as inhibition of static biofilm thickness grown in rich media after 36 hrs by SYTO-9 nucleic acid staining-based confocal microscopic analysis. In a few lines:
(§6)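 PA14 biofilms grown 36 h in Luria broth, stained with SYTO-9 and imaged by confocal fluorescence microscopy. Biomass and thickness are computed from the images. Images are taken in duplicate and imaging is repeated three times.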

For data set [17] the target is unchanged. The data set can be described thus: Antagonist activity at LasR in Pseudomonas aeruginosa PA14 assessed as inhibition of overall static biofilm biomass grown in rich media after 36 hrs SYTO-9 nucleic acid staining-based confocal microscopic analysis. A digest of the protocol: as §6
For data set [18] the target is unchanged. Kind of data set: Antagonist activity at LasR in Pseudomonas aeruginosa PA14 assessed as inhibition of static biofilm biomass grown in rich media at 12.5 to 25 uM after 36 hrs SYTO-9 nucleic acid staining-based confocal microscopic analysis.
The target is the same in data set [19]. The data set can be described thus: Antagonist activity at LasR in Pseudomonas aeruginosa PA14 assessed as inhibition of static biofilm thickness grown in rich media at 12.5 to 25 uM after 36 hrs SYTO-9 nucleic acid staining-based confocal microscopic analysis.
For data set [20] the target is unchanged. Kind of data set: Antagonist activity at LasR in Pseudomonas aeruginosa PA14 assessed as inhibition of overall static biofilm morphology grown in rich media at 12.5 to 25 uM after 36 hrs SYTO-9 nucleic acid staining-based confocal microscopic analysis.

Calls of active or inactive are those of the source. No cut-off for these calls is given here.

`O=C(CCl)NCC(=O)Oc1c(Br)cc(Br)cc1CC(=O)Nc1ccccc1[N+](=O)[O-]` had an IC50 in [1] of 73.8 µM. Further, the inhibition in [2] stood at 91%.
The compound `O=C(Cc1cc(Br)cc(Br)c1OCCCCN=C=S)Nc1ccccc1[N+](=O)[O-]` gave an IC50 in data set [1] of 145 µM. The inhibition in [2] stood at 61%. Besides, the Activity entry in the data set with Pseudomonas aeruginosa [3] was “Non-toxic”. Besides, in data set [4], the inhibition result was “Active”.
In turn, `O=C(Cc1cc(Br)cc(Br)c1OC(=O)CCCN1C(=O)C=CC1=O)Nc1ccccc1[N+](=O)[O-]` showed an IC50 in data set [1] of 78.1 µM. Besides, in data set [2], the inhibition was found to be 30%.
Compound `O=C(Cc1cc(Br)cc(Br)c1OC(=O)CCN1C(=O)C=CC1=O)Nc1ccccc1[N+](=O)[O-]` returned an IC50 in [1] of 3.6 µM. In addition, in data set [2], the inhibition worked out at 98%. Besides, in [5], the inhibition result is “Active”.
Consider `O=C(CCl)NCCC(=O)Oc1c(Br)cc(Br)cc1CC(=O)Nc1ccccc1[N+](=O)[O-]`, for which, in data set [1], it took 99.5 µM to reach half-maximal inhibition (IC50). The inhibition in [2] turned out to be 79%.
Regarding `O=C(Cc1ccc(Br)cc1)N[C@H]1CCOC1=O`, the IC50 in [1] is 16.4 µM.
With `O=C(CCCN1C(=O)CCC1=O)Oc1c(Br)cc(Br)cc1CNC(=O)c1ccccc1[N+](=O)[O-]`, the IC50 in data set [1] was greater than 100 µM. This compound returned an EC50 in data set [6] of 119 nM.
On to `O=C(CCN1C(=O)C=CC1=O)Oc1c(Br)cc(Br)cc1CNC(=O)c1ccccc1[N+](=O)[O-]`, for which the IC50 in data set [1] was determined as 51.9 µM. The inhibition in data set [2] worked out at 32%.
In the case of `O=C(Cc1cc(Br)cc(Br)c1OC(=O)CCN1C(=O)CCC1=O)Nc1ccccc1[N+](=O)[O-]`, in [1], the IC50 is greater than 100 µM. In data set [6], this compound came in with an EC50 of 3.6 nM.
`O=C(Oc1c(Br)cc(Br)cc1CNC(=O)c1ccccc1[N+](=O)[O-])c1ccccc1Cl` yielded an EC50 in [7] of 28 nM.
For the compound `O=C(Cc1cc(Br)cc(Br)c1OC(=O)CN1C(=O)C=CC1=O)Nc1ccccc1[N+](=O)[O-]`, the IC50 in [1] was 86.8 µM. Moreover, the inhibition in data set [2] was 56%.
In turn, `O=C(Cc1cc(Br)cc(Br)c1OCCCN=C=S)Nc1ccccc1[N+](=O)[O-]` displayed an IC50 in data set [1] greater than 200 µM. Besides, in data set [2], the inhibition amounted to 55%. Besides, the Activity entry with Pseudomonas aeruginosa [3] is on record as “Non-toxic”.
`O=C(CCCN1C(=O)C=CC1=O)Oc1c(Br)cc(Br)cc1CNC(=O)c1ccccc1[N+](=O)[O-]` displayed an IC50 in data set [1] of 1.5 µM. For the same compound, the inhibition is 101% in data set [2]; “Dose-dependent effect” in data set [8]; “Dose-dependent effect” in data set [10]; “Dose-dependent effect” in [11]; “Dose-dependent effect” in data set [12]; “Dose-dependent effect” in data set [15]. In addition, the inhibition entry in data set [16] and in data set [17] was “Dose-dependent effect” in each case. In addition, the inhibition entry in [9], in [18], in data set [19] and in [20] was “Active” each time. Moreover, the Activity entry with Pseudomonas aeruginosa [13] and in the data set with Pseudomonas aeruginosa [14] was “Non-toxic” in each case.
Consider `O=C(Cc1cc(Br)cc(Br)c1OC(=O)CCCN=C=S)Nc1ccccc1[N+](=O)[O-]`, for which, in data set [1], the IC50 worked out at 148 µM. For the same compound, the inhibition in data set [2] stood at 69%. The Activity entry in the data set with Pseudomonas aeruginosa [3] is “Non-toxic”.
With `O=C(CCCN=C=S)Oc1c(Br)cc(Br)cc1CNC(=O)c1ccccc1[N+](=O)[O-]`, in data set [1], the IC50 was greater than 200 µM. Also, the inhibition in data set [2] was 26%. In the data set on Pseudomonas aeruginosa [3], the Activity result is recorded as “Non-toxic”.
